Compounds with a hit are over-represented: about 2.9% of the library has one in this group of screens.
SENP6 block: SENP6 protease inhibitors, primary screen, biochemical, luminescence, uHTS | Sentrin-specific protease 6 (Homo sapiens), Q9GZR1 | inhibition, % at 10 µM | AID 2599, 2010 | hit rate 1.8% among 330,000 | Recombinant SENP6 catalytic domain, aminoluciferin luminescence;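 active = inhibition above about 50% at the single tested dose, limit read from the data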
HSP90 inh: HSP90 inhibitors, primary screen, cell lysate, luminescence. Rabbit reticulocyte lysate, luciferase refolding luminescence, 3 h. AID 1789, 2009. hit rate 0.91% among 290,000. Heat shock protein HSP 90 (rabbit reticulocyte lysate; luciferase refolding). inhibition, % at 5.6 µM;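 active = inhibition above the screen-wide mean plus 3 SD, computed separately per campaign, cut at about 16% in these data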;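 note: inhibitors lower the luminescence because luciferase stays unfolded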
SENP1 FRET inh: human SENP1 catalytic domain inhibitors, primary screen, biochemical, FRET, uHTS | Sentrin-specific protease 1 (Homo sapiens), Q9P0U3 | recombinant SENP1 catalytic domain, CyPet-SUMO1-YPet FRET cleavage | inhibition, % at 10 µM | hit rate 0.21% among 360,000;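 active = inhibition at least 30% at 10 µM, raw YFP signal under a set limit, fluorescence ratio 0.5 to 1.5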
Target sequence (Q9P0U3 419-644 limits assumed): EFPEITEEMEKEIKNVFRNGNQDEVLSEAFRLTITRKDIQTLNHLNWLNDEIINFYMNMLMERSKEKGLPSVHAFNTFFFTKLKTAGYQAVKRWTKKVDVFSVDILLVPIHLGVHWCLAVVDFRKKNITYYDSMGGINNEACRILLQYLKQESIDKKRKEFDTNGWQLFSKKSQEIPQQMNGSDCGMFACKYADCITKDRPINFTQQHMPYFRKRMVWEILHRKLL
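Compound: 10 µM single point, 0.5% DMSO; Test system: hSENP1 catalytic domain, recombinant; Timing: 50 min reaction at room temperature; Technique: FRET, CFP and YFP emission; Control set: no-enzyme wells low, DMSO-plus-enzyme wells high control.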
SENP8 block-1: human SENP8 protease inhibitors, primary screen, biochemical, fluorescence, Nedd8 protein substrate, uHTS | Sentrin-specific protease 8 (Homo sapiens), Q96LD8 | recombinant SENP8 | inhibition, % at 20 µM | hit rate 0.64% among 360,000 | AID 602440, 2012; in the data active = inhibition mostly above about 40%, no sharp cut-off; inactive = mostly below about 27%
Target sequence (Q96LD8 whole entry, looked up): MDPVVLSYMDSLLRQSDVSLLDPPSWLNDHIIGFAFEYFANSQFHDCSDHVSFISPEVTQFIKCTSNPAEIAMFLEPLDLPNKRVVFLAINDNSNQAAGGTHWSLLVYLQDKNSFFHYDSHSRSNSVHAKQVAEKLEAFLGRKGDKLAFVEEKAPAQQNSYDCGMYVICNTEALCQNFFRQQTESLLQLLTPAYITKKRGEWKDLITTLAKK
SENP8 block-2: SENP8 protease inhibitors, primary screen, biochemical, luminescence | purified SENP8, Z-RLRGG-aminoluciferin cleavage | hit rate 1.2% among 330,000 | inhibition, % at 10 µM; in the data active = inhibition above about 50%
SENP7 block: SENP7 protease inhibitors, primary screen, biochemical, luminescence, uHTS. Sentrin-specific protease 7 (Homo sapiens), Q9BQF6. recombinant SENP7, Z-RLRGG-aminoluciferin luminescence, 40 min. inhibition, % at 5 µM. hit rate 1.5% among 330,000. AID 434973, 2010;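 active = inhibition above about 50% at the single test dose, limit read from the data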
SENP8 confirm: SENP8 protease inhibitors, retest, confirmation, biochemical, luminescence, single concentration; shares compounds with SENP7 block; Recombinant SENP8, Z-RLRGG-aminoluciferin luminescence, 60 min; inhibition, % at 12.5 µM; hit rate 40% among 6,200;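 active = mean inhibition across replicates above about 50%, limit read from the data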
SENP6 confirm: SENP6 protease inhibitors, confirmation, biochemical, luminescence, single concentration; shares compounds with SENP7 block; recombinant SENP6, Z-RLRGG-aminoluciferin luminescence; inhibition, % at 12.5 µM; hit rate 58% among 6,200; AID 488915, 2010
SENP7 conf: SENP7 protease inhibitors, retest, confirmation, biochemical, luminescence, single concentration; shares compounds with SENP7 block; recombinant SENP7, Z-RLRGG-aminoluciferin luminescence, 40 min; inhibition, % at 12.5 µM; hit rate 69% among 6,200
Casp3 SENP sel: caspase-3 protease inhibitors, confirmation, selectivity assay for SENP inhibitor project, biochemical, single concentration. shares compounds with SENP7 block. purified caspase-3, Z-DEVD-aminoluciferin luminescence, 60 min. inhibition, % at 12.5 µM. hit rate 60% among 6,200;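 active = mean inhibition above about 50%, limit read from the data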
Target sequence (P42574 28-227 limits assumed): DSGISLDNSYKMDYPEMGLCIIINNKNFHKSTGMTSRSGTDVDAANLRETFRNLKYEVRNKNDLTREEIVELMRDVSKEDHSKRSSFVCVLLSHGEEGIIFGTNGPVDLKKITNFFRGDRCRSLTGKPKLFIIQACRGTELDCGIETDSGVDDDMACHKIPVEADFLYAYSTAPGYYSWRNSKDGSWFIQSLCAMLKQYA
Luc interf: interferes with luciferase luminescence in SENP counter-screen. shares compounds with SENP7 block. Pre-incubated SENP8/Z-RLRGG-aminoluciferin, luciferase luminescence interference. inhibition, % at 12.5 µM. hit rate 39% among 6,200. AID 488919;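 active = mean inhibition above about 50% when retested at one dose, limit read from the data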
Large screens that a line does not name were inactive (follow-up assays come after a bar, where shown).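 Rule for the calls, unless noted: active = mean inhibition above about 50% in the one-dose retest (limit read from the data); inactive = the rest.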

CCOc1ccc(-c2nc(-c3ccccc3C)no2)cc1	SENP6 block 92.9, SENP8 block-2 94.5, SENP7 block 99.1 (no result: SENP1 FRET inh, SENP8 block-1) | SENP8 confirm 70.5 | SENP6 confirm 55.5 | SENP7 conf inactive | Casp3 SENP sel 78.1 | Luc interf inactive
CC(/C=N/Nc1nc(C)cc(=O)[nH]1)=C\c1ccccc1	none
COc1ccc(CN2C(=NC(=O)C3CC3)SC3CS(=O)(=O)CC32)cc1OC (stereo not given)	none
CN1OC[C@@H]2CN[C@H](c3cccc(-c4ccc(C#N)cc4)c3)C[C@@H]21	none (no result: SENP6 block, HSP90 inh, SENP8 block-2, SENP7 block)
Oc1ccccc1C=NCCN=Cc1ccccc1O	none
Cn1c(NC(=O)c2ccc(F)cc2)nc2ccccc21	SENP6 block 80.2, SENP8 block-2 64.8, SENP7 block 78.4 | SENP8 confirm inactive | SENP6 confirm 75.4 | SENP7 conf 95.4 | Casp3 SENP sel 86.2 | Luc interf inactive
CCOc1cc(Cl)c(CNCCCN2CCOCC2)cc1OC	none
CCOC(=O)c1ccc2nc(NC(=O)c3cccs3)sc2c1	SENP6 block 56.3, SENP8 block-2 91.7, SENP7 block 96.5 | SENP8 confirm inactive | SENP6 confirm inactive | SENP7 conf 86.1 | Casp3 SENP sel 51.3 | Luc interf inactive
O=C(O)COc1ccc(NC(=O)c2ccc3c(c2)C(=O)N(C2CCCCC2)C3=O)cc1	none (no result: SENP6 block, SENP8 block-2, SENP7 block)
COc1ccc(OC)c(CNc2ccc3c(c2)nc(C)n3C)c1	none
Cc1cc(CNC[C@H]2O[C@@H](n3ccc(=O)[nH]c3=O)[C@H](O)[C@@H]2O)no1	none (no result: SENP6 block, HSP90 inh, SENP8 block-2, SENP7 block)
COc1ccc(NC(C)C(=O)N/N=C/c2ccccc2OCc2ccc(Br)cc2)cc1 (stereo not given)	none
Oc1ccccc1C=NCCCCCCN=Cc1ccccc1O	SENP6 block 69.3, SENP8 block-2 58.6 | SENP8 confirm inactive | SENP6 confirm inactive | SENP7 conf inactive | Casp3 SENP sel inactive | Luc interf inactive
CCOC(=O)C1CCCN(CCC(=O)Nc2ccc(Br)c(C)c2)C1 (stereo not given)	none
COc1ccccc1CNC(=O)Cn1cc(Br)ccc1=O	none
CC(NS(=O)(=O)c1ccc(CCC(=O)NCc2cccnc2)cc1)c1ccccc1 (stereo not given)	none
CCCC(=O)Nc1ccc2oc(-c3ccc(OC)c(Br)c3)nc2c1	SENP7 block 51.4 | SENP8 confirm inactive | SENP6 confirm inactive | SENP7 conf inactive | Casp3 SENP sel inactive | Luc interf inactive
O=C(Nc1ccc2c(c1)CCC2)c1cnccn1	SENP6 block 52.3 | SENP8 confirm 54.6 | SENP6 confirm 51.6 | SENP7 conf 82.6 | Casp3 SENP sel 77.4 | Luc interf inactive
COc1cccc(NC(=O)c2cccc(Cl)c2)c1	SENP6 block 83, SENP8 block-2 77, SENP7 block 77 (no result: HSP90 inh) | SENP8 confirm 81 | SENP6 confirm 79 | SENP7 conf 95 | Casp3 SENP sel 83 | Luc interf 81
Cn1c(CNc2ccc(Br)cc2)nc2ccccc21	SENP6 block 70, SENP8 block-2 59, SENP7 block 72 | SENP8 confirm inactive | SENP6 confirm 63 | SENP7 conf 87 | Casp3 SENP sel 63 | Luc interf 70
CCCOc1ccc(/C=N/Nc2ccccc2[N+](=O)[O-])c(O)c1	SENP6 block 96.4, SENP8 block-2 94.3, SENP7 block 99.2 | SENP8 confirm 57.8 | SENP6 confirm inactive | SENP7 conf inactive | Casp3 SENP sel 77.5 | Luc interf inactive
COc1ccc(CNc2nc3ccccc3n2C)c(O)c1	SENP6 block 64, SENP7 block 68 | SENP8 confirm 67 | SENP6 confirm 65 | SENP7 conf 90 | Casp3 SENP sel 73 | Luc interf 71
Cc1ccc(C(=O)Nc2nc(-c3ccccn3)cs2)s1	none (no result: HSP90 inh)
O=C(Nc1cccc([N+](=O)[O-])c1)c1[nH]ncc1Cl	SENP6 block 81, SENP8 block-2 74, SENP7 block 81 | SENP8 confirm 67 | SENP6 confirm 61 | SENP7 conf 91 | Casp3 SENP sel 77 | Luc interf 54
Cc1cccc(C(=O)NC2CCCCCCC2)c1	none
N#Cc1ccc(OCc2ccc(C(=O)O)o2)cc1	none
Cc1ccc(C(=O)Nc2nc(C)c(C(=O)Nc3ccc4c(c3)CCC4)s2)cc1	SENP6 block 66 | SENP8 confirm inactive | SENP6 confirm inactive | SENP7 conf 65 | Casp3 SENP sel inactive | Luc interf inactive
COc1ccc(C(=O)/C=C/c2ccccc2)c(OC)c1	none
Cc1ccsc1C(=O)OCC(=O)NCCNC(=O)COC(=O)c1sccc1C	none (no result: HSP90 inh)
Cc1csc(NC(=O)c2cccn2C)n1	SENP6 block 82, SENP8 block-2 76, SENP7 block 91 | SENP8 confirm 76 | SENP6 confirm 75 | SENP7 conf 96 | Casp3 SENP sel 93 | Luc interf 84
COc1cc(-c2nc3ccccc3s2)ccc1O	SENP6 block 94, SENP8 block-2 94, SENP7 block 89 | SENP8 confirm 95 | SENP6 confirm 96 | SENP7 conf 102 | Casp3 SENP sel 88 | Luc interf 95
O=C(Nc1ccc(Cl)cc1)C1=Cc2cc(Cl)ccc2OC1	none
CN1C[C@@H]2[C@@H]3C(=O)N(C)C(=O)[C@@H]3[C@](Cc3ccccc3)(C1=O)N2C(=O)c1ccccc1	none (no result: SENP6 block, HSP90 inh, SENP8 block-2, SENP7 block)
COc1ccc(NC(=O)C2=Cc3ccccc3OC2)cc1	SENP6 block 68, SENP8 block-2 61, SENP7 block 73 | SENP8 confirm 59 | SENP6 confirm 60 | SENP7 conf 87 | Casp3 SENP sel 66 | Luc interf inactive
